pIC50: −log10 of the molar value. Calls of active or inactive are those of the source. No cut-off for these calls is given here.
How the values were obtained:
[1] = molecular target: T1, Platelet-derived growth factor receptor beta (Homo sapiens, UniProt P09619); assay: Inhibition of PDGFRbeta (unknown origin) using ATP and enzyme substrate by kinase-glo Plus luminescence kinase assay
MDA-MB-231 [2] = assay: Effect on total Akt protein level in human MDA-MB-231 cells at 2.5 uM incubated for 24 hrs by Western blot relative to untreated control; assay type: ADME, cell-based; conditions: mda-mb-231, 24 h
In short: (§1)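 MDA-MB-231 cells were exposed for 24 h. Adherent and floating cells were pooled and lysed for 1 h at 4 °C in 50 mM Hepes pH 7.4 with 1% Triton X-100, orthovanadate, NaF, EDTA, PMSF, aprotinin and leupeptin. After 12,000 rpm clearing, equal protein was run on 10-15% SDS-PAGE and blotted to PVDF. Detection used HRP-ECL, with β-actin as loading control and densitometric quantification.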

MDA-MB-231 [3] = assay: Effect on total PDGFRbeta protein level in human MDA-MB-231 cells at 2.5 uM incubated for 24 hrs by Western blot relative to untreated control; assay type: ADME, cell-based; conditions: mda-mb-231, 24 h; in short: as §1
MDA-MB-231 [4] = assay: Induction of autophagy in human MDA-MB-231 cells assessed as change in p62 protein level at 5 uM incubated for 24 hrs by Western blot method relative to untreated control; assay type: functional
In short: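 Cells grown in DMEM with 10% FBS under 5% CO2 and treated 24 h across a range of concentrations. Adherent and floating cells were pooled and lysed in Hepes 50 mM pH 7.4 / 1% Triton X-100 buffer with phosphatase and protease inhibitors, 4 °C for 1 h. Equal protein was run on 10-15% SDS-PAGE, blotted to PVDF, probed with Beclin-1, p62 and LC3 antibodies and detected by ECL.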

MDA-MB-231 [5] = assay: Induction of autophagy in human MDA-MB-231 cells assessed as change in LC3-2 protein level at 2.5 uM incubated for 24 hrs in presence of control siRNA by Western blot method relative to untreated control; assay type: functional
In short: (§2)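 Before treatment, MDA-MB-231 cells were transfected with control or PDGFR-β siRNA, then exposed to 2.5 μM compound for 24 h. Lysates of pooled adherent and floating cells were immunoblotted (10-15% SDS-PAGE, PVDF, ECL) for PDGFR-β-AKT-ULK1 autophagy signalling markers, with β-actin as loading control.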

MDA-MB-231 [6] = assay: Induction of autophagy in human MDA-MB-231 cells assessed as change in LC3-2 protein level at 2.5 uM incubated for 24 hrs in presence of PDGFRbeta siRNA by Western blot method relative to untreated control; assay type: functional; in short: as §2
MDA-MB-231 [7] = assay: Effect on total ULK1 protein level in human MDA-MB-231 cells at 2.5 uM incubated for 24 hrs by Western blot relative to untreated control; assay type: ADME, cell-based; conditions: mda-mb-231, 24 h; in short: as §1
MDA-MB-231 [8] = assay: Inhibition of cell migration in human MDA-MB-231 cells at 2.5 to 10 uM incubated for 24 hrs by scratch wound healing assay; assay type: functional, cell-based
In short: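 Cells were grown to confluence and the monolayer was scratched with a longitudinally cut 10 μL tip. Cells were treated with 2.5, 5.0 or 10 μM compound for 24 h and wound closure was viewed by phase-contrast microscopy.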

[9] = molecular target: T2, Mitogen-activated protein kinase; ERK1/ERK2 (Homo sapiens) (UniProt P27361+P28482); assay: Inhibition of ERK1/2 in human MDA-MB-231 cells assessed as ERK1/2 Thr202/Tyr204 phosphorylation level at 2.5 uM incubated for 24 hrs in presence of PDGFRbeta siRNA by Western blot relative to untreated control; assay type: cell-based
T2 sequence (P27361 whole entry, looked up): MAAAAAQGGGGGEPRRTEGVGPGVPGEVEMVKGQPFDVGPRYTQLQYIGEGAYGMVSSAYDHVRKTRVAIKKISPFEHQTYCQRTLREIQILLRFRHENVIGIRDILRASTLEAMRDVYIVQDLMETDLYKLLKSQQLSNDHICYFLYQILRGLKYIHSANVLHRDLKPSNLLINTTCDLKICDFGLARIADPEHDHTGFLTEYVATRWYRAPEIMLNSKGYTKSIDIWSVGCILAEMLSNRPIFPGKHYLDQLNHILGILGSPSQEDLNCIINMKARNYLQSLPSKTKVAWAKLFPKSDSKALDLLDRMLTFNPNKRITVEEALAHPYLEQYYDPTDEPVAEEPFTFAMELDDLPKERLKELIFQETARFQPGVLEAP
T2 sequence (P28482 whole entry, looked up): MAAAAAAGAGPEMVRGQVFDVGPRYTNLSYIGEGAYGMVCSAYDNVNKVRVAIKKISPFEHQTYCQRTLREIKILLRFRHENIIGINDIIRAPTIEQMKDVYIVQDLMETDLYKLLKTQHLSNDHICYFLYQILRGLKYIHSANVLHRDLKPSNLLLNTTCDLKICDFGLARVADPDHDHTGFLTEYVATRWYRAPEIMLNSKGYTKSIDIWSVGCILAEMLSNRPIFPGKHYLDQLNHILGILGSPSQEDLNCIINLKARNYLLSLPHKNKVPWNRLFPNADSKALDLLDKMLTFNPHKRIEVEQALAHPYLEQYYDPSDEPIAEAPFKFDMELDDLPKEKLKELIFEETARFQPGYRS

MDA-MB-468 = assay: Antiproliferative activity against human MDA-MB-468 cells incubated for 24 hrs by MTT assay; assay type: functional, cell-based; conditions: MDA-MB-468, 24 h
MDA-MB-231 [10] = assay: Induction of autophagy in human MDA-MB-231 cells assessed as change in Beclin-1 protein level at 10 uM incubated for 24 hrs by Western blot method relative to untreated control; assay type: functional; in short: as §1
MDA-MB-231 [11] = assay: Effect on total MEK1/2 protein level in human MDA-MB-231 cells at 10 uM incubated for 24 hrs in presence of PDGFRbeta siRNA by Western blot relative to untreated control; assay type: cell-based; conditions: mda-mb-231, 24 h
MDA-MB-231 [12] = assay: Induction of apoptosis in human MDA-MB-231 cells assessed as change in cleaved PARP protein level at 2.5 uM incubated for 24 hrs by Western blot method relative to untreated control; assay type: functional; in short: as §1
[13] = molecular target: T1, Platelet-derived growth factor receptor beta; assay: Inhibition of PDGFRbeta in human MDA-MB-231 cells assessed as Akt Thr305 phosphorylation level at 10 uM incubated for 24 hrs by Western blot relative to untreated control; assay type: cell-based
In short: (§3)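 Cells were treated 24 h at several concentrations. Pooled adherent and floating cells were lysed in Hepes 50 mM pH 7.4 / 1% Triton X-100 buffer with vanadate, NaF, EDTA, PMSF, aprotinin and leupeptin. Equal protein was run on 10-15% SDS-PAGE and blotted to PVDF. PDGFR-β-AKT-ULK1 pathway phospho-proteins were probed and detected by ECL, with β-actin as loading control.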

[14] = molecular target: T1, Platelet-derived growth factor receptor beta; assay: Inhibition of PDGFRbeta in human MDA-MB-231 cells assessed as ULK Ser555 phosphorylation level at 2.5 uM incubated for 24 hrs in presence of PDGFRbeta siRNA by Western blot relative to untreated control; assay type: cell-based
In short: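 Cells were transfected with control or PDGFR-β siRNA, then treated with 2.5 μM compound for 24 h. PDGFR-β-AKT-ULK1 pathway phospho-proteins were assessed by western blot: lysis in Hepes pH 7.4 / Triton buffer, 10-15% SDS-PAGE, PVDF, ECL detection, β-actin as loading control.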

MDA-MB-231 [15] = assay: Effect on total Akt protein level in human MDA-MB-231 cells at 2.5 uM incubated for 24 hrs in presence of control siRNA by Western blot relative to untreated control; assay type: ADME, cell-based; conditions: mda-mb-231, 24 h; in short: as §1
[16] = molecular target: T1, Platelet-derived growth factor receptor beta; assay: Inhibition of PDGFRbeta in human MDA-MB-231 cells assessed as Akt Ser473 phosphorylation level at 5 uM incubated for 24 hrs by Western blot relative to untreated control; assay type: cell-based; in short: as §3
MDA-MB-231 [17] = assay: Effect on total mTOR protein level in human MDA-MB-231 cells at 5 uM incubated for 24 hrs by Western blot relative to untreated control; assay type: ADME, cell-based; conditions: mda-mb-231, 24 h; in short: as §1
[18] = molecular target: T2, Mitogen-activated protein kinase; ERK1/ERK2 (Homo sapiens); assay: Inhibition of ERK1/2 in human MDA-MB-231 cells assessed as ERK1/2 Thr202/Tyr204 phosphorylation level at 5 uM incubated for 24 hrs in presence of PDGFRbeta siRNA by Western blot relative to untreated control; assay type: cell-based
MDA-MB-231 [19] = assay: Induction of autophagy in human MDA-MB-231 cells assessed as change in p62 protein level at 10 uM incubated for 24 hrs by Western blot method relative to untreated control; assay type: functional; in short: as §1
MDA-MB-436 = assay: Antiproliferative activity against human MDA-MB-436 cells incubated for 24 hrs by MTT assay; assay type: functional, cell-based; conditions: MDA-MB-436, 24 h
MDA-MB-231 [20] = assay: Induction of autophagy in human MDA-MB-231 cells assessed as change in Beclin-1 protein level at 5 uM incubated for 24 hrs by Western blot method relative to untreated control; assay type: functional
In short: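 MDA-MB-231 cells (ATCC; DMEM, 10% FBS, 5% CO2) were treated 24 h over a concentration series. Adherent and floating cells were pooled and lysed 1 h at 4 °C (50 mM Hepes pH 7.4, 1% Triton X-100, phosphatase/protease inhibitors). Equal protein was run on 10-15% SDS-PAGE, transferred to PVDF, probed for Beclin-1, p62 and LC3 with HRP/ECL detection, and normalised to β-actin.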

T1 sequence (P09619 whole entry): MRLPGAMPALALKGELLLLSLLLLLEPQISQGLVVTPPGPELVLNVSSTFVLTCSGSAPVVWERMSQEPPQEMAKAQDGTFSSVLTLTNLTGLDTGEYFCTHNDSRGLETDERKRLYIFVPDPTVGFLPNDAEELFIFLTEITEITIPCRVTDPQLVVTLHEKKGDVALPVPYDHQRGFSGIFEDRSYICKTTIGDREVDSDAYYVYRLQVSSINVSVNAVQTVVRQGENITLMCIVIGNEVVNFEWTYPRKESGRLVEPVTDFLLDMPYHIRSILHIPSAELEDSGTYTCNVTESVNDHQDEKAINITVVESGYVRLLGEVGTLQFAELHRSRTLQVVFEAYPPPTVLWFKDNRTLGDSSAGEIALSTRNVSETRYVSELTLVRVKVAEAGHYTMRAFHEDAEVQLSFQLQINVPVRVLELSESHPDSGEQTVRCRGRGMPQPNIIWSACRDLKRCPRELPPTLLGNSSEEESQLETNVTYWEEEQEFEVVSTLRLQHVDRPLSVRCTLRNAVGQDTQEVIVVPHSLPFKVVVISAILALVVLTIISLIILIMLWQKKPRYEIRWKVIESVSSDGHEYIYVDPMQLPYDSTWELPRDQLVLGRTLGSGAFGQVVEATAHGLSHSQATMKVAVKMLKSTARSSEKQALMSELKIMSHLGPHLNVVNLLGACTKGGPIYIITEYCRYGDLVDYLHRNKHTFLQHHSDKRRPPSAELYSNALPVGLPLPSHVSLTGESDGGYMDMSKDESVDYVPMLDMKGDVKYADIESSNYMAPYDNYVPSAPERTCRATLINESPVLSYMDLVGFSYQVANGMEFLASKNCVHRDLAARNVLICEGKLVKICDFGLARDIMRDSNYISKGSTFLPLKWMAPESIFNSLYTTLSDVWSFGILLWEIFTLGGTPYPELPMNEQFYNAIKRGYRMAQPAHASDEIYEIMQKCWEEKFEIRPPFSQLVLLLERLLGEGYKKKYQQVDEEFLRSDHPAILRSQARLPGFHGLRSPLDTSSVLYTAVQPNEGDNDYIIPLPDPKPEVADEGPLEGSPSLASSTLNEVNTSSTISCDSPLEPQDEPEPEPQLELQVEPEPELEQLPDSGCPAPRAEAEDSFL

Compound: COc1cccc(Nc2cc(N3CCN(C(=O)Nc4ccc(C(F)(F)F)cc4)CC3)ncn2)c1
- pIC50 [1]: 5.11
- fold change (FC) (MDA-MB-231 [2]): 0.89
- fold change (FC) (MDA-MB-231 [3]): 1.8
- fold change (FC) (MDA-MB-231 [4]): 0.43
- fold change (FC) (MDA-MB-231 [5]): 2.34
- fold change (FC) (MDA-MB-231 [6]): 3.01
- fold change (FC) (MDA-MB-231 [7]): 0.89
- inhibition (MDA-MB-231 [8]): Active
- fold change (FC) [9]: 1.05
- pIC50 (MDA-MB-468): 5.50
- fold change (FC) (MDA-MB-231 [10]): 3.2
- fold change (FC) (MDA-MB-231 [11]): 1.03
- fold change (FC) (MDA-MB-231 [12]): 0.89
- fold change (FC) [13]: 0.12
- fold change (FC) [14]: 3.69
- fold change (FC) (MDA-MB-231 [15]): 0.86
- fold change (FC) [16]: 0.23
- fold change (FC) (MDA-MB-231 [17]): 0.31
- fold change (FC) [18]: 1.86
- fold change (FC) (MDA-MB-231 [19]): 0.55
- pIC50 (MDA-MB-436): 5.63
- fold change (FC) (MDA-MB-231 [20]): 2.8

Source: ChEMBL document CHEMBL4130442, “Design, synthesis and structure-activity relationship studies of a focused library of pyrimidine moiety with anti-proliferative and anti-metastasis activities in triple negative breast cancer” (Eur J Med Chem, 2017)
